From PubChem
BaF3 tox: parental Ba/F3 viability inhibition as JAK2V617F counter-screen; CellTiter-Glo ATP luminescence; inhibition, % at 5.6 µM; 1.1% of 220,000 active; AID 1486;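 active means inhibition above a per-campaign cutoff, the mean inhibition of all tested compounds plus 3 SD, cut at about 27% in these data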;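 further: 0% = DMSO wells and 100% = JAK Inhibitor I control wells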
APP transl inh: APP translation inhibition; SH-SY5Y APP 5'UTR-luciferase reporter, luminescence; 0.82% of 190,000 active; inhibition, % at 2 µM;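 active means inhibition above a set limit, derived from the sample mean plus 3 SD, cut at about 45% in these data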
MT stabilize HCS: stabilizes microtubules in HeLa cells; % tubulin-high responders, % at 10 µM; 0.83% of 200,000 active; HeLa tubulin immunostaining HCS, 24 h; share of cells brighter than vehicle mean+2SD;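 active means plate Z-score above 3 for both tubulin-high and condensed-nucleus cell shares, with cell loss under 80%, at 10 µM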;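 further: anti alpha tubulin signal scored within the nucleus-defined area of each cell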
b-catenin transl: beta-catenin nuclear translocation modulation. HeLa beta-catenin nuclear translocation, immunofluorescence imaging. nuclear translocation activity, % at 5 µM. 0.3% of 190,000 active. AID 1665;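 active means nuclear translocation activity above 50% at 5 µM, with a well cell count of 50 or more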;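 further: per-cell ratio of nuclear to cytoplasmic median beta-catenin stain intensity; plate controls were DMSO negative control for no effect and GSK-3 inhibitor IX positive control for full effect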
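Test system: human HeLa cells, native beta-catenin. Compound dosing: 5 µM primary single dose, 0.1% DMSO, 0.02–20 µM confirmation series. Incubation: compound exposure 24 h at 37°C. Detection: beta-catenin immunostaining with DAPI counterstain, 20x imaging, 6 fields/well. Read-out basis: Nuclear/cytoplasmic beta-catenin signal ratio, % activation.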
Ba/F3 V617F tox: lowers viability of Ba/F3 cells expressing EpoR and JAK2V617F; ATP luminescence; inhibition, % at 5.6 µM; 1.1% of 220,000 active; AID 1446;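 active means inhibition above the campaign mean plus 3 SD over all tested compounds, cut at about 24% in these data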;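 further: cytokine-independent growth of Ba/F3 cells driven by EpoR plus mutant JAK2; 0% = DMSO-treated cells and 100% = JAK inhibitor I control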
Lmaj promast: Leishmania major promastigote growth inhibition | inhibition, % at 10 µM | 9% of 200,000 active | Leishmania major promastigotes, resazurin fluorescence viability; in the data active means inhibition above about 50%;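 further: promastigotes grown with compound for 44 hours at 28 °C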
An asterisk follows results filed as active; nt = not tested or not shown. Rows were chosen to be rich in hits. Some 9.6% of all compounds tested hit in one or more screens of this group.

SMILES	BaF3 tox	APP transl inh	MT stabilize HCS	b-catenin transl	Ba/F3 V617F tox	Lmaj promast
COc1ccc2cc(C(=O)C3CCCN(Cc4cccc(C)n4)C3)ccc2c1 (centres undefined)	7.8	3.4	4.5	0.3	2.4	86.5*
Cc1ccc2c(c1)C1(OCCO1)C(=O)N2	6.4	-21.0	2.0	0.9	-0.4	-3.3
O=C(NCc1ccccn1)C1CCC(=O)N1C1CCCCC1 (centres undefined)	0.4	-10.9	2.7	nt	-5.8	-7.4
O=C(NCC1(c2ccccc2)CCCC1)c1ccccc1Br	1.1	3.4	2.7	-1.8	-2.8	55.0*
Cc1[nH][nH]c(=O)c1C(c1c(C)[nH][nH]c1=O)c1cn(Cc2ccc(Cl)c(Cl)c2)c2ccccc12	8.0	80.8*	5.6	98.8*	0.3	99.2*
O=C(Cn1nc(CNc2ccc(Br)cc2)[n+]2c1CCCCC2)c1ccc([N+](=O)[O-])cc1	2.6	nt	nt	0.0	1.4	nt
COc1ccc(CSc2nncn2C)cc1[N+](=O)[O-]	0.8	1.1	4.4	1.8	-2.4	52.4*
CC1(C)C(C=C(Cl)Cl)C1C(=O)N(Cc1cccc(Cl)c1)C1CCS(=O)(=O)C1 (centres undefined)	4.0	6.0	0.9	-0.7	-2.5	90.6*
O=C(N/N=C/c1ccc([N+](=O)[O-])o1)c1cc(-c2ccc(-c3ccccc3)cc2)nc2ccccc12	61.5*	89.8*	12.4*	45.9	64.4*	100.3*
CC(O)CNCCCOc1ccc(Cl)cc1C(C)(C)C (centres undefined)	3.5	-25.3	2.3	1.1	0.6	71.5*
COc1ccc(/C=C/c2c([N+](=O)[O-])c(=O)n(C)c(=O)n2C)cc1O	-0.7	-7.5	3.4	3.1	-4.2	90.3*
COc1ccc(-c2cc(C(=O)N3CCN(C(c4ccccc4)c4ccccc4)CC3)no2)cc1OC	0.8	10.6	2.1	-0.9	-2.1	94.2*
O=C(Nc1ccccc1C(F)(F)F)c1c(F)cccc1Cl	12.4	-10.3	2.5	0.1	1.3	-2.9
Cc1ccc(N2C(=O)C3CC(c4ccccc4)=C4C5C=CC(C6C(=O)N(c7ccc(C)cc7C)C(=O)C56)C4C3C2=O)c(C)c1 (centres undefined)	2.8	5.8	1.9	0.9	0.5	77.8*
C#CCOCCOCCOCCNc1nc(N2CCN(C(=O)Cn3cc(CC(C)O)nn3)CC2)nc(N2CCN(C(=O)[C@H](C)n3cc(CCCN=C(N)N)nn3)CC2)n1 (some centres undefined)	7.2	10.3	2.1	nt	0.9	-7.0
CCOc1ccccc1-c1cc(-c2ccc(OC)cc2)nc2c1c(=O)n(C)c(=O)n2C	nt	nt	nt	-6.8	nt	nt
CC1(C)Cc2cccc(OCC(=O)OCC(=O)Nc3cccc(S(N)(=O)=O)c3)c2O1	-3.0	nt	nt	-1.6	-8.3	nt
Cn1c(=O)n(C)c2cc(NS(=O)(=O)c3ccc4c(c3)CCCC4)ccc21	27.6*	1.5	1.4	nt	24.8*	33.1
O=C(CCN1CCN(c2ccccc2)CC1)N/N=C/c1ccc([N+](=O)[O-])o1	5.2	-7.5	7.6	-0.8	1.5	98.2*
CC(C)Cn1c(N)c(C(=O)NCC2CCCO2)c2nc3ccccc3nc21 (centres undefined)	1.2	9.9	2.4	-1.8	1.7	58.7*
CC(C1CCN(Cc2cn(C)nc2-c2cccc(Cl)c2)CC1)N1CCOCC1 (centres undefined)	49.0*	-0.1	3.9	0.4	-0.6	69.3*
C=CCNc1cnn(CC(C)=O)c(=O)c1Br	2.0	4.8	1.5	-1.6	-4.5	-1.3
O=C(COC(=O)c1ccncc1)Nc1cc(Cl)c(Cl)cc1Cl	2.5	-7.6	3.0	nt	-3.6	-6.7
O=C(CN1C(=O)CCC1=O)Nc1cccc2c1C(=O)NC2=O	4.1	-46.1	4.4	-0.8	-1.9	-10.9
COCCCNc1c2c3c(cccc3[nH]c1=O)C(=O)c1ccccc1-2	12.4	12.1	14.7*	nt	4.4	11.9
SMILES	BaF3 tox	APP transl inh	MT stabilize HCS	b-catenin transl	Ba/F3 V617F tox	Lmaj promast
O=C(CCCn1c(=O)oc2ccccc21)NC1CCCCCC1	3.6	7.1	2.5	-0.1	1.5	0.8
COC(=O)C1=C(C)NC2=C(C(=O)CCC2)C1c1ccsc1 (centres undefined)	-2.0	-4.6	1.7	-3.1	-0.4	-5.3
Cc1ccccc1C(=O)N/N=C1/SCC(=O)N1Cc1ccc2c(c1)OCO2	5.5	13.5	2.7	0.5	1.4	26.2
O=c1c2ccccc2[nH]c(=S)n1Cc1ccc2c(c1)OCO2	-0.1	5.2	2.6	-0.4	2.7	3.0
CC(=O)N(Cc1ccccc1)Cc1cn(CCC#N)nc1-c1cccc([N+](=O)[O-])c1	7.9	-11.7	2.7	-3.0	1.4	17.4
CCN1CCN(C(=S)c2ccc(SC)cc2)CC1	0.8	5.0	2.4	nt	-3.0	91.2*
Cc1ccc(C(c2nnnn2C2CCCCC2)N(C)C2CCCCC2)cc1 (centres undefined)	1.5	nt	0.7	-2.1	-3.8	71.5*
Fc1ccc(-n2cc(CNCCc3cccnc3)c(-c3ccccc3Cl)n2)cc1	4.5	-27.2	2.7	0.0	1.0	57.2*
O=S(=O)(c1ccc(F)c(F)c1F)N1CCN(C(=S)Nc2ccccc2)CC1	6.0	-14.8	3.9	-2.6	0.9	4.3
C=C(C)COc1ccc(-c2[nH]ncc2-c2ccc(OC)c(OC)c2)c(O)c1	65.8*	91.1*	58.1*	-1.4	81.1*	15.0
NNc1ncnc2scc(-c3ccc(Cl)cc3)c12	1.7	-4.2	7.0	-1.5	5.3	68.3*
Cc1ccc(NC(=O)c2ccc(F)cc2)cc1S(=O)(=O)N1CCCCCC1	2.1	-1.1	2.8	0.2	0.7	48.7
CN(C)C(=O)c1cn(-c2ccccc2)nc1-c1cc2ccccc2o1	0.4	-3.7	3.7	1.0	-2.1	4.0
CCOc1ccc(C(=O)NC(=S)Nc2cccc(S(=O)(=O)NC3=NCCC3)c2)cc1	79.5*	89.0*	17.1*	24.0	72.3*	0.4
COC(=O)COc1cccc(NC(=O)COc2ccccc2)c1	0.2	-3.0	1.8	0.6	-2.3	90.9*
CN(C)c1nc(SCc2ccc(Cl)cc2)nc2c1CCCC2	5.8	4.9	2.4	-1.8	0.0	-1.2
COc1ccccc1C(=O)Nc1ccc(CN2CCCCC2)cc1	-1.2	-6.2	3.1	0.3	-0.1	7.9
Fc1ccc(Nc2c3c(nc4ccccc24)CCC3)cc1	6.5	24.0	2.9	-3.1	0.1	72.3*
COC(=O)C1=C(C)NC2=C(C(=O)CC(c3cccs3)C2)C1c1ccsc1 (centres undefined)	22.3	0.4	26.3*	-2.8	10.1	26.2
CCN1CCN(Cc2nc3c(c(=O)[nH]c(=O)n3C)n2Cc2ccccc2Cl)CC1	3.1	-11.1	8.7	-10.3	4.8	1.8
CC(C)[C@H](NC(=O)c1ccccc1Cl)C(=O)NC1CCCCCC1	0.8	1.1	1.9	-2.9	-1.6	21.8
CCOc1cc(CNC2CCCC2)ccc1OCc1ccccc1Cl	10.3	25.7	2.0	-3.4	2.1	100.2*
Cc1ccc(NC(=O)CCN2CCN(C/C=C/c3ccccc3)CC2)cc1	5.6	6.3	3.9	0.2	0.9	93.7*
